Measured values as given in ChEMBL document CHEMBL4325893, “Synthesis and antibacterial profiles of targeted triclosan derivatives” (2019).

Tests used:
Cronobacter sakazakii = test: Antibacterial activity against Cronobacter sakazakii 29544 after 18 hrs; assay type: functional; conditions: Cronobacter sakazakii, 29544, 18 h
Method in brief: (§1)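 Broth microdilution in Nutrient Broth No. 2; stocks in ethanol diluted to 0.01–128 µg/ml (triclosan) or 0.25–256 µg/ml (glycosides). Overnight 37 °C NB2 cultures diluted 1 in 10^4 in saline and added to the dilutions. Incubation at 37 °C with agitation, OD read every 15 min; MIC is the lowest concentration preventing any OD rise after 18 h.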

Proteus vulgaris = test: Antibacterial activity against Proteus vulgaris OCC 195 after 18 hrs; assay type: functional; conditions: OCC 195, 18 h; method in brief: as §1
Citrobacter freundii = test: Antibacterial activity against Citrobacter freundii 8090 after 18 hrs; assay type: functional; conditions: Citrobacter freundii, 8090, 18 h; method in brief: as §1
Bacillus cereus = test: Antibacterial activity against Bacillus cereus ATCC 14579 after 18 hrs; assay type: functional; conditions: ATCC 14579, 18 h; method in brief: as §1
[1] = tested on: Staphylococcus saprophyticus; test: Antibacterial activity against Staphylococcus saprophyticus ATCC 15305 after 18 hrs; assay type: functional; conditions: ATCC 15305, 18 h
Method in brief: (§2)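 Broth microdilution in Nutrient Broth No. 2. Ethanol stocks were diluted in broth to 0.01–128 µg/ml for triclosan and 0.25–256 µg/ml for glycosides. Overnight 37°C NB2 cultures were diluted 1 in 10^4 in saline and added to the wells. Plates were incubated at 37°C with OD read every 15 min after agitation. MIC was the lowest concentration giving no OD increase at 18 h.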

Escherichia coli [2] = test: Antibacterial activity against Escherichia coli ATCC 8739 after 18 hrs; assay type: functional; conditions: ATCC 8739, 18 h; method in brief: as §1
Enterococcus faecium = test: Antibacterial activity against Enterococcus faecium ATCC 19434 after 18 hrs; assay type: functional; conditions: ATCC 19434, 18 h; method in brief: as §1
Streptococcus pneumoniae [3] = test: Antibacterial activity against Streptococcus pneumoniae ATCC 49619 after 18 hrs; assay type: functional; conditions: ATCC 49619, 18 h; method in brief: as §2
Staphylococcus aureus [4] = test: Antibacterial activity against Staphylococcus aureus ATCC 29213 after 18 hrs; assay type: functional; conditions: ATCC 29213, 18 h; method in brief: as §1
Enterococcus faecalis = test: Antibacterial activity against Enterococcus faecalis ATCC 29212 after 18 hrs; assay type: functional; conditions: ATCC 29212, 18 h; method in brief: as §1
[5] = Antibacterial activity against Salmonella enterica subspecies enterica serotype Infantis OCC 2133 after 18 hrs; assay type: functional, Salmonella enterica subsp. enterica serovar Infantis; conditions: OCC 2133, 18 h; method in brief: as §1
Staphylococcus aureus [6] = test: Antibacterial activity against Staphylococcus aureus ATCC 6538P after 18 hrs; assay type: functional; method in brief: as §1
Staphylococcus aureus [7] = test: Antibacterial activity against Staphylococcus aureus OCC 104 after 18 hrs; assay type: functional; conditions: OCC 104, 18 h; method in brief: as §1
[8] = Antibacterial activity against Salmonella enterica subspecies enterica serotype Poona NCTC 4840 after 18 hrs; assay type: functional, Salmonella enterica subsp. enterica serovar Poona; conditions: NCTC 4840, 18 h; method in brief: as §1
[9] = Antibacterial activity against Salmonella enterica subspecies enterica serotype Dublin OCC 627 after 18 hrs; assay type: functional, Salmonella enterica subsp. enterica serovar Dublin; conditions: OCC 627, 18 h; method in brief: as §1
Klebsiella aerogenes = test: Antibacterial activity against Enterobacter aerogenes ATCC 13048 after 18 hrs; assay type: functional; conditions: ATCC 13048, 18 h; method in brief: as §1
Escherichia coli [10] = test: Antibacterial activity against Escherichia coli ATCC 25922 after 18 hrs; assay type: functional; conditions: ATCC 25922, 18 h; method in brief: as §1
Salmonella typhimurium = test: Antibacterial activity against Salmonella enterica subspecies enterica serotype typhimurium ATCC 14028 after 18 hrs; assay type: functional, Salmonella enterica subsp. enterica serovar Typhimurium; conditions: ATCC 14028, 18 h; method in brief: as §1
Proteus mirabilis = test: Antibacterial activity against Proteus mirabilis ATCC 12453 after 18 hrs; assay type: functional; conditions: ATCC 12453, 18 h; method in brief: as §1
[11] = Antibacterial activity against Salmonella enterica subspecies enterica serotype Virchow NCTC 5742 after 18 hrs; assay type: functional, Salmonella enterica subsp. enterica serovar Virchow; conditions: NCTC 5742, 18 h; method in brief: as §1
Klebsiella pneumoniae = test: Antibacterial activity against Klebsiella pneumoniae ATCC 13883 after 18 hrs; assay type: functional; conditions: ATCC 13883, 18 h; method in brief: as §1
Escherichia hermannii = test: Antibacterial activity against Escherichia hermannii 33650 after 18 hrs; assay type: functional; conditions: Atlantibacter hermannii, 33650, 18 h; method in brief: as §1
Streptococcus pneumoniae [12] = test: Antibacterial activity against Streptococcus pneumoniae 6305 after 18 hrs; assay type: functional; conditions: Streptococcus pneumoniae, 6305, 18 h; method in brief: as §2
[13] = Antibacterial activity against Enterobacter cloacae ATCC 13047 after 18 hrs; assay type: functional, Enterobacter cloacae subsp. cloacae; conditions: ATCC 13047, 18 h; method in brief: as §1
Salmonella enteritidis = test: Antibacterial activity against Salmonella enterica subspecies enterica serotype Enteritidis 13076 after 18 hrs; assay type: functional, Salmonella enterica subsp. enterica serovar Enteritidis; conditions: Salmonella enterica, 13076, 18 h; method in brief: as §1
Staphylococcus aureus [14] = test: Antibacterial activity against Staphylococcus aureus ATCC 9144 after 18 hrs; assay type: functional; conditions: ATCC 9144, 18 h; method in brief: as §1
Hafnia alvei = test: Antibacterial activity against Hafnia alvei 13337 after 18 hrs; assay type: functional; conditions: Hafnia alvei, 13337, 18 h; method in brief: as §1
Staphylococcus aureus [15] = test: Antibacterial activity against Staphylococcus aureus ATCC 25923 after 18 hrs; assay type: functional; conditions: ATCC 25923, 18 h; method in brief: as §1
Pseudomonas aeruginosa = test: Antibacterial activity against Pseudomonas aeruginosa ATCC 27853 after 18 hrs; assay type: functional; conditions: ATCC 27853, 18 h; method in brief: as §1

Measured: MIC

OC[C@H]1O[C@H](Oc2cc(Cl)ccc2Oc2ccc(Cl)cc2Cl)[C@H](O)[C@@H](O)[C@H]1O
32 µg/mL: Proteus mirabilis | Escherichia hermannii | [13]
16 to 64 µg/mL: Escherichia coli [2] | Escherichia coli [10]
128 µg/mL: Cronobacter sakazakii | Streptococcus pneumoniae [3] | Klebsiella aerogenes | Streptococcus pneumoniae [12]
16 µg/mL: Hafnia alvei
8 to 16 µg/mL: Staphylococcus aureus [4] | Staphylococcus aureus [6] | Staphylococcus aureus [7] | Staphylococcus aureus [14] | Staphylococcus aureus [15]
64 µg/mL: Proteus vulgaris | Citrobacter freundii | [1]
> 256 µg/mL: Bacillus cereus | Enterococcus faecium | Enterococcus faecalis | Pseudomonas aeruginosa
1 µg/mL: Klebsiella pneumoniae
32 to 64 µg/mL: all other assays above
